According to ChEMBL document CHEMBL2434935, “Design, syntheses, and characterization of pharmacophore based chemokine receptor CCR5 antagonists as anti prostate cancer agents” (Eur J Med Chem, 2013):
Calls of active or inactive are those of the source. The rule behind the calls is not given here.

How the values were obtained:
[1] = target: T1, C-C chemokine receptor type 5 (Homo sapiens, UniProt P51681); assay: Antagonist activity at CCR5 (unknown origin) expressed in MOLT4 cells transfected with Gqi5 assessed as inhibition of RANTES-induced calcium ion mobilization after 15 mins by microplate reader method; type: functional, cell-based, MOLT-4; conditions: for inhibition: MOLT-4
In short: (§1)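 CCR5-MOLT-4 cells transfected with Gqi5 (Lipofectamine 2000), kept in RPMI 1640/10% FBS with penicillin, streptomycin and 1 mg/mL G418 at 37 °C, 5% CO2. At 48 h post-transfection the cells were resuspended in 50:1 HBSS:HEPES buffer and loaded with Fluo4-AM plus probenecid for 45 min. Ligands were added at varying concentrations for 15 min, then RANTES or buffer was added at 16 s. Fluorescence was read at 494/516 nm for 120 s.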

[2] = target: T1, C-C chemokine receptor type 5; assay: Agonist activity at CCR5 (unknown origin) expressed in MOLT4 cells transfected with Gqi5 assessed as induction of calcium ion mobilization after 15 mins by microplate reader method; type: functional, cell-based; conditions: MOLT-4; in short: as §1
Target sequence in this assay (P51681 whole entry, looked up): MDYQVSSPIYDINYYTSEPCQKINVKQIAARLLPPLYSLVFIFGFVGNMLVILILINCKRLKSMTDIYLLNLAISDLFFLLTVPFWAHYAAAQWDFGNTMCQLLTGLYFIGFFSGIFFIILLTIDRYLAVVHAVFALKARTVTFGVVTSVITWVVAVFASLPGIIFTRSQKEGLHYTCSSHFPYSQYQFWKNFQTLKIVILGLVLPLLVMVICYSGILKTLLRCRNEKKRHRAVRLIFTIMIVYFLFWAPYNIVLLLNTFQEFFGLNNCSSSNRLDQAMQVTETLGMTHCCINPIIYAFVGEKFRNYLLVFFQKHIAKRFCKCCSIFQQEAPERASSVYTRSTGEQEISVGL

PC-3 = assay: Antiproliferative activity against human PC3 cells after 72 hrs by WST-1 assay; type: functional; conditions: for EC50: PC-3, 72 h, read-out: ED50 (the source's name)
In short: (§2)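 PC-3 cells kept in serum-free RPMI with L-glutamine, ITS and gentamicin plus 10% FBS. M12 cells got 5% FBS, then after 24 h serum-free medium with 0.01% EGF. Cells plated at 1000/well; after 24 h, drugs added at various concentrations in PBS (controls PBS) for 72 h. Medium then replaced with serum-free medium:WST-1 9:1, absorbance read after 3 h. Non-linear regression fit; mean ± S.E.M., ≥3 experiments in triplicate.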

[3] = (§3) Antiproliferative activity against human M12 cells after 72 hrs by WST-1 assay; type: functional; conditions: M12, 72 h, read-out: ED50 (the source's name); in short: as §2
M12 = assay: as §3; type: functional; in short: as §2
[4] = Cytotoxicity against mouse NIH/3T3 cells after 48 hrs by neutral red dye uptake assay; type: cell-based, NIH3T3; conditions: read-out: TC50
In short: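 NIH-3T3 mouse embryonic fibroblasts grown in medium with 10% newborn calf serum and 1% penicillin:streptomycin. Compounds at various concentrations in DMEM dilution medium for 48 h. After HBSS wash, neutral red 25 µg/mL in DMEM/5% NBCS for 3 ± 0.1 h. Dye extracted with 50% ethanol/1% acetic acid, shaken 20 min, absorbance 540 nm. TC50 by non-linear regression.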

Row | IC50 [1] [µM] | inhibition [1] | Activity [2] | EC50 (PC-3) [µM] | Structure (SMILES) | Activity (PC-3) | EC50 [3] [µM] | Activity (M12) | CC50 at 48 h [4] [µM]
1 | 63 | Dose-dependent effect | inactive |  | CCOc1ccc(C2CCN(Cc3ccc(N)cc3)CC2)cc1NC(=O)c1ccccc1 |  |  |  | 
2 | 90 | Dose-dependent effect | inactive |  | CCN(CC)c1ccc(CN2CCC(c3ccc(OC)c(NC(=O)c4ccccc4)c3)CC2)cc1 |  |  |  | 
3 | 73 | Dose-dependent effect | inactive |  | COc1ccc(C2CCN(Cc3ccc([N+](=O)[O-])cc3)CC2)cc1NC(=O)c1cnccn1 |  |  |  | 
4 | 28 | Dose-dependent effect | inactive |  | CCOc1ccc(C2CCN(Cc3ccc([N+](=O)[O-])cc3)CC2)cc1NC(=O)c1ccccc1 |  |  |  | 
5 | 38.8 | Dose-dependent effect | inactive | 72.3 | COc1ccc(C2CCN(Cc3ccc(N)cc3)CC2)cc1NC(=O)c1cnccn1 | Dose-dependent effect | 73.7 | Dose-dependent effect | > 100
6 | 77.8 | Dose-dependent effect | inactive |  | CC(C)Oc1ccc(C2CCN(Cc3ccc(N)cc3)CC2)cc1NC(=O)c1cnccn1 |  |  |  | 
7 | 115 | Dose-dependent effect | inactive |  | CCOc1ccc(C2CCN(Cc3ccc(NC(C)=O)cc3)CC2)cc1NC(=O)c1ccccc1 |  |  |  | 
8 | 45 | Dose-dependent effect | inactive |  | CC(C)Oc1ccc(C2CCN(Cc3ccc([N+](=O)[O-])cc3)CC2)cc1NC(=O)c1ccccc1 |  |  |  | 
9 | 59 | Dose-dependent effect | inactive |  | COc1ccc(C2CCN(Cc3ccc(NC(C)=O)cc3)CC2)cc1NC(=O)c1cnccn1 |  |  |  | 
10 | 92.2 | Dose-dependent effect | inactive |  | CC(=O)Nc1ccc(CN2CCC(c3ccc(OC(C)C)c(NC(=O)c4ccccc4)c3)CC2)cc1 |  |  |  | 
11 | 70.8 | Dose-dependent effect | inactive | 60 | COc1ccc(C2CCN(Cc3ccc(NC(C)=O)cc3)CC2)cc1NC(=O)c1ccccc1 | Dose-dependent effect | 79.9 | Dose-dependent effect | 92.2
12 | 66.2 | Dose-dependent effect | inactive |  | CC(C)Oc1ccc(C2CCN(Cc3ccc(N)cc3)CC2)cc1NC(=O)c1ccccc1 |  |  |  | 
13 | 65.7 | Dose-dependent effect | inactive |  | CC(C)Oc1ccc(C2CCN(Cc3ccc([N+](=O)[O-])cc3)CC2)cc1NC(=O)c1cnccn1 |  |  |  | 
14 | 77 | Dose-dependent effect | inactive |  | COc1ccc(C2CCN(Cc3ccc(N)cc3)CC2)cc1NC(=O)c1ccccc1 |  |  |  | 
15 | 88.1 | Dose-dependent effect | inactive |  | CC(=O)Nc1ccc(CN2CCC(c3ccc(OC(C)C)c(NC(=O)c4cnccn4)c3)CC2)cc1 |  |  |  | 
16 | 43.5 | Dose-dependent effect | inactive |  | CCOc1ccc(C2CCN(Cc3ccc(N)cc3)CC2)cc1NC(=O)c1cnccn1 |  |  |  | 
17 | 64 | Dose-dependent effect | inactive | 86.6 | CCOc1ccc(C2CCN(Cc3ccc(N(CC)CC)cc3)CC2)cc1NC(=O)c1ccccc1 | Dose-dependent effect | 15.9 | Dose-dependent effect | 49.5
18 | 28.7 | Dose-dependent effect | inactive |  | COc1ccc(C2CCN(Cc3ccc([N+](=O)[O-])cc3)CC2)cc1NC(=O)c1ccccc1 |  |  |  | 
19 | 47 | Dose-dependent effect | inactive | 50 | CCOc1ccc(C2CCN(Cc3ccc(NC(C)=O)cc3)CC2)cc1NC(=O)c1cnccn1 | Dose-dependent effect | 58 | Dose-dependent effect | > 100
20 | 61 | Dose-dependent effect | inactive | 109 | CCOc1ccc(C2CCN(Cc3ccc([N+](=O)[O-])cc3)CC2)cc1NC(=O)c1cnccn1 | Dose-dependent effect |  | Dose-dependent effect | > 100
21 | 56 | Dose-dependent effect | inactive |  | CCN(CC)c1ccc(CN2CCC(c3ccc(OC)c(NC(=O)c4cnccn4)c3)CC2)cc1 |  |  |  | 
22 | 51.8 | Dose-dependent effect | inactive | 77 | CCOc1ccc(C2CCN(Cc3ccc(N(CC)CC)cc3)CC2)cc1NC(=O)c1cnccn1 | Dose-dependent effect | 18.7 | Dose-dependent effect | 46.9
23 | 138 | Dose-dependent effect | inactive |  | CCN(CC)c1ccc(CN2CCC(c3ccc(OC(C)C)c(NC(=O)c4ccccc4)c3)CC2)cc1 |  |  |  | 
24 | 61 | Dose-dependent effect | inactive |  | CCN(CC)c1ccc(CN2CCC(c3ccc(OC(C)C)c(NC(=O)c4cnccn4)c3)CC2)cc1 |  |  |  | 
